The target of experiment [1] is Serine/threonine-protein kinase PINK1, mitochondrial (Homo sapiens) (UniProt Q9BXM7). As to the kind of experiment: Activation of PINK1 in human HeLa cells transfected with Parkin assessed as increase in Parkin phosphorylation at serine 65 at 50 uM incubated for 1 hr by Western blot analysis. The class given is cell-based. In short, it runs like this: (§1)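 HeLa cells transfected with Parkin were exposed to 50 μM compound for 1 h, with 10 μM CCCP for 3 h as a control. Cells were then lysed and immunoblotted for pSer65 Parkin, total Parkin, OPA1 and GAPDH (loading control). Untreated transfected and untransfected cells were included. Blots are representative of three repeat experiments.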
Serine/threonine-protein kinase PINK1, mitochondrial (Homo sapiens), sequence (Q9BXM7 whole entry): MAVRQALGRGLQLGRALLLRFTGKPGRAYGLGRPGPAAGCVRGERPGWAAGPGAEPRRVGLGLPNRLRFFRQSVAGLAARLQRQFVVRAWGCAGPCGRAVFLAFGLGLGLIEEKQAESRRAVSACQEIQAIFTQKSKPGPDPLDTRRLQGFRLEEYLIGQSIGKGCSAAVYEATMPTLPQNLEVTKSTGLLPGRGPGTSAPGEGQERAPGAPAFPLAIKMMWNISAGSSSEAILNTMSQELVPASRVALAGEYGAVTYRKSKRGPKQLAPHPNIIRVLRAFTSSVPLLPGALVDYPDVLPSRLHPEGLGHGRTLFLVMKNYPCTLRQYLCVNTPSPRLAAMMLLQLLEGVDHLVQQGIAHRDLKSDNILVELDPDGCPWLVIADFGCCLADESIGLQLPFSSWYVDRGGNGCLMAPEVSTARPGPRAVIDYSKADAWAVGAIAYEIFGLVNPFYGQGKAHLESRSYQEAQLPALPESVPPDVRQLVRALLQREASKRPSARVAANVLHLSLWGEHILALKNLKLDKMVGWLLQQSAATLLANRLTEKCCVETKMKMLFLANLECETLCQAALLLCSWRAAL
(In general: In western blotting, separated proteins are transferred to a membrane and probed.)

Experiment [2] has the same target. As to the kind of experiment: Activation of PINK1 in human HeLa cells transfected with Parkin assessed as prevention of OPA1 cleavage at 50 uM incubated for 1 hr by Western blot analysis. The format is cell-based. The procedure, abridged: as §1
In experiment [3] the test system is HeLa. As to the kind of experiment: Induction of mitophagy in human HeLa cells transfected with YFP-Parkin assessed as effect on mitochondrial fragmentation at 50 uM incubated for 24 hrs by Hoechst 33258 staining based immunofluorescence analysis. The class given is functional, cell-based. In short, it runs like this:
(§2)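 YFP-Parkin-transfected HeLa cells were left untreated or exposed to 50 μM compound alone for 24 h. Cells were PFA-fixed, Triton-permeabilised and immunostained for pSer65-Ub and TOM20 with Hoechst. Confocal imaging assessed mitochondrial fragmentation, YFP-Parkin localisation and ubiquitin phosphorylation.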

Experiment [4] concerns HeLa. As to the kind of experiment: Induction of mitophagy in human HeLa cells transfected with YFP-Parkin assessed as effect on Parkin localization at 50 uM incubated for 24 hrs by Hoechst 33258 staining based immunofluorescence analysis. The class given is functional, cell-based. In short, it runs like this:
as §2

Experiment [5] concerns HeLa. As to the kind of experiment: Induction of mitophagy in YFP-Parkin-transfected human HeLa cells assessed as effect on ubiquitin phosphorylation at 50 uM incubated for 24 hrs by Hoechst 33258 staining based immunofluorescence analysis. The class given is functional, cell-based. The procedure, abridged: as §2
The test system of experiment [6] is HeLa. As to the kind of experiment: Induction of mitophagy in human HeLa cells transfected with YFP-Parkin assessed as parkin localization in mitochondria at 50 uM preincubated for 24 hrs followed by CCCP stimulation and measured after 1 hr hr by Hoechst 33258 staining based immunofluorescence analysis. The format is functional, cell-based. In short, it runs like this: (§3)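 YFP-Parkin HeLa cells were pretreated with 50 μM compound for 24 h, then given 10 μM CCCP or niclosamide for 1 h. Cells were fixed in chilled 4% PFA, permeabilised with 0.1% Triton, blocked in BSA, then immunostained overnight at 4 °C for pSer65-Ub and TOM20 with Hoechst. YFP-Parkin was imaged by confocal microscopy (40× oil). pUb mitochondrial localisation was quantified from images.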

For experiment [7], the target named is Serine/threonine-protein kinase PINK1, mitochondrial (Mus musculus) (UniProt Q99MQ3). As to the kind of experiment: Activation of mouse PINK1 in mouse astrocytes assessed increase in ubiquitin serine 65 phosphorylation at 50 uM incubated for 24 hrs by ELISA analysis. The conditions noted are these: Astrocyte, filed as activator. The format is cell-based. In short, it runs like this: (§4)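 Primary cortical astrocytes came from postnatal day 3 C57BL/6J pups and were used at 70–90% confluence (7–10 days in vitro). Lysates (HEPES/NP-40 lysis, pellet resuspended in RIPA) went to pS65-Ub ELISA. Signal was normalised per μg protein (BCA); mean ± SEM, n = 8.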
Serine/threonine-protein kinase PINK1, mitochondrial (Mus musculus), sequence (Q99MQ3 whole entry): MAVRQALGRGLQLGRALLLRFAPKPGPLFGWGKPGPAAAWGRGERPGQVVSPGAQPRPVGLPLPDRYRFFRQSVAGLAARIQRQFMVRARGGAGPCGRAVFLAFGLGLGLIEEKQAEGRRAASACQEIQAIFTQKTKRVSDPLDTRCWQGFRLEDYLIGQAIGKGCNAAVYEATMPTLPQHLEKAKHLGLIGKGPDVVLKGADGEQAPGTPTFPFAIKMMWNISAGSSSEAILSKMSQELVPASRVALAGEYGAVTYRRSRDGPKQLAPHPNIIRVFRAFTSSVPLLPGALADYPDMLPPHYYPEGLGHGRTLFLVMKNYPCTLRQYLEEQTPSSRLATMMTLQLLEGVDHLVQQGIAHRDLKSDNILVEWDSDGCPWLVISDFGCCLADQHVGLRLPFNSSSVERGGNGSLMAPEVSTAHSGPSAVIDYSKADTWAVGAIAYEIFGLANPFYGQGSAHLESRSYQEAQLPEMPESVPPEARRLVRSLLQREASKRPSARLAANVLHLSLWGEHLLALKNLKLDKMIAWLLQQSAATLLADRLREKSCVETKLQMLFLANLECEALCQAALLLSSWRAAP
(ELISA stands for enzyme-linked immunosorbent assay.)

For experiment [8] the target is unchanged. The experiment in a line: Activation of mouse PINK1 in mouse astrocytes assessed ubiquitin serine 65 phosphorylation at 50 uM preincubated for 24 hrs followed by valinomycin treatment for 5 hrs by ELISA. The class given is cell-based. The conditions noted are these: Astrocyte, time 29.0 hrs. In short, it runs like this:
as §4

The test system of experiment [9] is HeLa. As to the kind of experiment: Inhibition of CCCP-induced ubiquitin phosphorylation at serine 65 residue in human HeLa cells transfected with YFP-Parkin at 50 uM preincubated for 24 hrs followed by CCCP stimulation and measured after 1 hr hr by Hoechst 33258 staining based immunofluorescence analysis. The format is cell-based. Conditions: time 25.0 hrs. In short, it runs like this: as §3

In experiment [10] the target is Serine/threonine-protein kinase PINK1, mitochondrial (Homo sapiens) (UniProt Q9BXM7). As to the kind of experiment: Activation of human PINK1 in human HeLa cells overexpressing Parkin assessed as phosphorylation of ubiquitin at serine 65 at 50 uM and measured after 24 hr by Western blot analysis. The format is cell-based. The procedure, abridged:
(§5)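 Parkin-transfected HeLa cells received 50 μM compound for 24 h. They were then either lysed directly or given 10 μM CCCP for 3 h before lysis. Lysates were immunoblotted for Ser65-phosphorylated ubiquitin, OPA1 cleavage and GAPDH. Untreated transfected and untransfected cells served as references.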

Experiment [11] relates to HeLa. The experiment in a line: Inhibition of ubiquitin phosphorylation in CCCP stimulated human HeLa cells overexpressing Parkin assessed as reduction in CCCP-induced ubiquitin phosphorylation at serine 65 at 50 uM preincubated for 24 hrs followed by CCCP stimulation for 3 hr by Western blot analysis. The conditions noted are these: time 27.0 hrs. The format is cell-based. The procedure, abridged: as §5

Experiment [12] relates to MEF. The experiment in a line: Induction of mitophagy in wild-type PINK1 harboring mouse immortalized MEF cells overexpressing HA-tagged Parkin assessed as increase in mitophagy at 5 uM incubated for 16 hrs by flow cytometry analysis. The format is functional, cell-based. In short, it runs like this: (§6)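 Immortalised MEFs from PINK1 WT or KO mito-QC littermate embryos, overexpressing HA-Parkin, were treated for 16 h. Cells were trypsinised, fixed in 3.7% formaldehyde/200 mM HEPES pH 7.0 and analysed by flow cytometry (≥2 × 10^4 cells). Living cells were gated on scatter, and the untreated-condition gate was applied to all conditions. Percent cells undergoing mitophagy was taken from the GFP/mCherry ratio; n = 3, two-way ANOVA with Sidak test.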

The test system of experiment [13] is MEF. The experiment in a line: Induction of mitophagy in PINK1 knockout mouse immortalized MEF cells overexpressing HA-tagged Parkin assessed as increase in mitophagy at 5 uM incubated for 16 hrs by flow cytometry analysis. The format is functional, cell-based. In short, it runs like this:
as §6
In general terms: A flow cytometer gives signals particle by particle.

Experiment [14] addresses T1, Serine/threonine-protein kinase Pink1, mitochondrial (Tribolium castaneum) (UniProt D6WMX4).
T1 sequence (whole entry): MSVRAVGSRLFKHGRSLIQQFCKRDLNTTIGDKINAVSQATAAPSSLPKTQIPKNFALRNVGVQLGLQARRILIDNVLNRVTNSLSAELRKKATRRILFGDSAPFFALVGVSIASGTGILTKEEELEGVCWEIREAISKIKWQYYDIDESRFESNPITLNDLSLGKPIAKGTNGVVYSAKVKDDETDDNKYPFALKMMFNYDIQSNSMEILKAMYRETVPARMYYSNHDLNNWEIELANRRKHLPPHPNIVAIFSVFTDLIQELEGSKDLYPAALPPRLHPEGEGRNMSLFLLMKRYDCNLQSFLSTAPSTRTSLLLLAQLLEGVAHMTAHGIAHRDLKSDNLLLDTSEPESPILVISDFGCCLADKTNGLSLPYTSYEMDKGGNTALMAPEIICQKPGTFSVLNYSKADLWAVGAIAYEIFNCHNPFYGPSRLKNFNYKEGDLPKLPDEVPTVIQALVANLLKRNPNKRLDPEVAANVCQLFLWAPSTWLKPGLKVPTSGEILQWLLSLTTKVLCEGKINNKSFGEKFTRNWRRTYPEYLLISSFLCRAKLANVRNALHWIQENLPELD
The experiment in a line: Inhibition of recombinant Tribolium castaneum PINK1 using human Parkin as substrate assessed as substrate phosphorylation upto 100 uM.

Experiment [15] deals with T1, Serine/threonine-protein kinase Pink1, mitochondrial (Tribolium castaneum). As to the kind of experiment: Inhibition of recombinant Tribolium castaneum PINK1 using human ubiquitin as substrate assessed as substrate phosphorylation upto 100 uM.
Experiment [16] addresses Serine/threonine-protein kinase PINK1, mitochondrial (Homo sapiens) (UniProt Q9BXM7). As to the kind of experiment: Activation of human PINK1 in human HeLa cells overexpressing Parkin assessed as phosphorylation of ubiquitin at serine 65 at 10 uM and measured after 3 hr by Western blot analysis. The class given is cell-based. The conditions noted are these: filed as activator. The procedure, abridged: (§7)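 Parkin-transfected HeLa (DMEM, 10% FBS, 37 °C, 5% CO2) treated 3 h with 10 μM agent (CCCP control arm), with or without 24 h pre-treatment at 50 μM. Lysed in Tris pH 7.5 buffer with phosphatase/protease inhibitors, protein by Bradford, boiled in SDS buffer, immunoblotted for pUb Ser65, OPA1 (cleavage as depolarization read-out) and GAPDH loading control.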

For experiment [17], the system named is HeLa. The experiment in a line: Induction of mitochondrial membrane depolarization in human HeLa cells overexpressing Parkin assessed as OPA1 cleavage at 10 uM and measured after 3 hrs by Western blot analysis. The class given is functional, cell-based. The procedure, abridged: as §7
Experiment [18] has as its system MEF. The experiment in a line: Induction of mitophagy in wild-type PINK1 harboring mouse immortalized MEF cells overexpressing HA-tagged Parkin assessed as increase in mitophagy at 20 uM incubated for 16 hrs by flow cytometry analysis. The format is functional, cell-based. The procedure, abridged: (§8)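 Immortalized MEFs from littermate PINK1 WT or KO mito-QC embryos (mCherry-GFP-FIS1 reporter), overexpressing HA-Parkin; 2.5 × 10^5 cells seeded day before, treated 16 h. Trypsinized, fixed in 3.7% formaldehyde/200 mM HEPES pH 7.0, ≥2 × 10^4 cells acquired by flow cytometry; live cells gated, percent mitophagy from GFP/mCherry ratio using untreated-cell gate; n = 3; two-way ANOVA with Sidak test.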

Experiment [19] relates to MEF. As to the kind of experiment: Induction of mitophagy in PINK1 knockout mouse immortalized MEF cells overexpressing HA-tagged Parkin assessed as increase in mitophagy at 20 uM incubated for 16 hrs by flow cytometry analysis. The format is functional, cell-based. In short, it runs like this:
as §8

Structures are written as SMILES. Active and inactive are the calls of the source. The calls are words filed in the database; no cut-off is given here.

As for `CNc1ncnc2c1ncn2[C@@H]1O[C@H](CO)[C@@H](O)[C@H]1O`, the outcome in experiment [1] (filed as activator) and in experiment [7] was Active. The result in experiment [2], in experiment [3], in experiment [4], in experiment [5], in experiment [6] and in experiment [8] was inactive. In [9], the inhibition result was “inactive”.

Regarding `CNc1ncnc2[nH]cnc12`, in experiment [1], the outcome was inactive.

For the compound `c1coc(CNc2ncnc3[nH]cnc23)c1`, the result in experiment [10] and in experiment [8] was inactive. Further, the inhibition entry in experiment [11] was “inactive”. The outcome in [7] was Active.

Turning to `O=P(O)(O)OP(=O)(O)OP(=O)(O)OC[C@H]1O[C@@H](n2cnc3c(NCc4ccco4)ncnc32)[C@H](O)[C@@H]1O`, the outcome in [10] was inactive. Further, the inhibition result in experiment [11] was “inactive”.

On to `CC(C)(C)CNc1ncnc2c1ncn2[C@@H]1O[C@H](CO)[C@@H](O)[C@H]1O`, for which the result in experiment [1] and in experiment [2] was inactive.

Consider `CC(C)(C)CNc1ncnc2[nH]cnc12`, for which the outcome in experiment [1] was inactive.

Regarding `OC[C@H]1O[C@@H](n2cnc3c(NCc4ccccc4)ncnc32)[C@H](O)[C@@H]1O`, the result in [1] (filed as activator), in experiment [6], in [7] and in experiment [12] was Active. Further, the outcome in [2], in experiment [3], in [4], in experiment [5], in experiment [8] and in experiment [13] was inactive. The inhibition result in experiment [14] and in [15] was “inactive” each time. Also, the inhibition entry in experiment [9] was “Active”.

With `c1nc(NC2CCCC2)c2nc[nH]c2n1`, the result in experiment [1] was inactive.

As for `CC(C)Nc1ncnc2[nH]cnc12`, the outcome in experiment [1] was inactive.

As to `c1ccc(CNc2ncnc3[nH]cnc23)cc1`, the outcome in experiment [1] was inactive.

With `O=C(Nc1ccc([N+](=O)[O-])cc1Cl)c1cc(Cl)ccc1O`, the outcome in experiment [16] and in experiment [17] was Active.

On to `OC[C@H]1O[C@@H](n2cnc3c(NC4CCCC4)ncnc32)[C@H](O)[C@@H]1O`, for which the result in experiment [1] (filed as activator) was Active. Further, in experiment [2], the outcome was inactive.

For the compound `N#CC(C#N)=NNc1cccc(Cl)c1`, the result in experiment [16], in experiment [18] and in experiment [17] was Active. In [19], the result was inactive.

In the case of `O=P(O)(O)OP(=O)(O)OP(=O)(O)OC[C@H]1O[C@@H](n2cnc3c(NCc4ccccc4)ncnc32)[C@H](O)[C@@H]1O`, the inhibition entry in experiment [14] and in experiment [15] was “inactive” throughout.

For `OC[C@H]1O[C@@H](n2cnc3c(NCCc4ccc(O)cc4)ncnc32)[C@H](O)[C@@H]1O`, in [1] (filed as activator), the result was Active. The result in [2] was inactive.

`CC(C)Nc1ncnc2c1ncn2[C@@H]1O[C@H](CO)[C@@H](O)[C@H]1O`: in [1] (filed as activator), the result was Active. The outcome in experiment [2] was inactive.

For the compound `Oc1ccc(CCNc2ncnc3[nH]cnc23)cc1`, in experiment [1], the result was inactive.
